Assay results gathered from unrelated publications.
Protocols differ between the studies behind these lines.
Target: Mitogen-activated protein kinase 13 (MAPK13, Homo sapiens, UniProt O15264)

| Compound | observed | mode | method | concentration | measurement | value |
| --- | --- | --- | --- | --- | --- | --- |
| COc1cc(/C=C/C(=O)CC(=O)/C=C/c2ccc(O)c(OC)c2)ccc1O | enzyme activity | inhibitor | – | 1 µM | activity vs control | 105% |
| Oc1cccc(-c2nc(N3CCOCC3)c3oc4ncccc4c3n2)c1 | enzyme activity | inhibitor | – | 10 µM | remaining activity | 84% |
| CCC(=O)N[C@@H]1CC[C@H](C(=O)N(C)c2ccc(-c3nc4ccccc4o3)cc2)C1 | cell-free assay | – | competition with immobilised ligand | 1 µM | remaining binding | 100% |
| COc1cc(Cl)c(C(=O)N[C@@H](CN[C@H]2CC[C@@H](N)CC2)Cc2ccc(C#N)cc2)cc1-c1ccc(CN[C@H](C)c2ccc(C)cc2)o1 | enzyme activity | inhibitor | – | 1 µM | remaining activity | 101% |
| O=C(O)[C@@H]1[C@@H](Cn2nnc3ccccc3c2=O)CC[C@H]1C(=O)c1ccc(OCCC2CCOCC2)cc1 | cell-free assay | – | competition with immobilised ligand | 1 µM | remaining binding | 94% |
| CC(C)(C)c1nc2c(s1)c1nc(N)ncc1c1ccc(NS(=O)(=O)c3c(F)cccc3F)c(F)c12 | enzyme activity | inhibitor | radiometric | 1 µM | remaining activity | 91% |
| CNC(=O)c1cc(Oc2ccc(NC(=O)Nc3ccc(Cl)c(C(F)(F)F)c3)cc2)ccn1 | enzyme activity | inhibitor | – | 0.3 µM | inhibition | -6% |
| Nc1nc(NC2CCCCC2)sc1C(=O)c1ccccc1 | enzyme activity | inhibitor | – | 10 µM | remaining activity | 67% |
| Cn1c2c(Cl)c(Cl)ccc2c2cc[nH]c(=O)c21 | thermal stability | – | DSF | 10 µM | ΔTm | -0.4 °C |
| CCN(CC)CCNC(=O)c1c(C)[nH]c(/C=C2\C(=O)Nc3ccc(F)cc32)c1C | enzyme activity | inhibitor | – | 10 µM | inhibition | -5% |
| Cn1c2c(c3ccc(Cl)c(Cl)c31)C(C#N)C1(CCOCC1)NC2=O (centres unmarked) | thermal stability | – | DSF | 10 µM | ΔTm | 0.4 °C |
| CN(c1ncccc1CNc1nc(Nc2ccc3c(c2)CC(=O)N3)ncc1C(F)(F)F)S(C)(=O)=O | enzyme activity | inhibitor | – | 1 µM | inhibition | 42.1% |
| CN(c1ccnc(CNc2nc(Nc3ccc4c(c3)CC(=O)N4)ncc2C(F)(F)F)n1)S(C)(=O)=O | cell-free assay | – | competition with immobilised ligand | 1 µM | remaining binding | 100% |
| Cc1sc(C(=O)NC2COC2)cc1-n1cc(NC(=O)Nc2c(F)cccc2Cl)cn1 | enzyme activity | inhibitor | – | 10 µM | remaining activity | 89.2% |
| Cc1c(NC(=O)c2cc(C(N)=O)nc3cc(F)ccc23)c(C(F)(F)F)nn1Cc1ccc(C#N)cc1 | cell-free assay | – | competition with immobilised ligand | 1 µM | remaining binding | 70% |
| Cc1ccc(NC(=O)c2ccc(C)c(C(F)(F)F)c2)cc1C#Cc1nn(C2CCC(O)CC2)c2ncnc(N)c12 (centres unmarked) | cell-free assay | – | – | 10 µM | remaining signal | 80% |
| Cc1nccc(COC(=O)N2C[C@@H]3[C@@H](CNC(=O)c4ccc5[nH]nnc5c4)[C@@H]3C2)n1 | cell-free assay | – | competition with immobilised ligand | 1 µM | remaining binding | 98% |
| N#CCCc1ccc2c(c1)-c1[nH]c3ccc([N+](=O)[O-])cc3c1CC(=O)N2 | cell-free assay | – | – | 0.5 µM | remaining signal | 98.2% |
| O=C(NCc1ncc(C(F)(F)F)cc1Cl)c1ccc2c(c1)C1(CCS(=O)(=O)CC1)[C@H](C1CC1)N2S(=O)(=O)c1ccc(F)cc1 | cell-free assay | – | competition with immobilised ligand | 1 µM | remaining binding | 99% |
| Cn1c2c(c3ccc(Cl)c(Cl)c31)C(C#N)C(C)(C)NC2=O (centres unmarked) | thermal stability | – | DSF | 10 µM | ΔTm | 1.4 °C |
